Measurements taken from article PMC4133170 (Biochimica et biophysica acta, 2014).

Key:
RAGE = experiment: Western blot of RAGE expression in hCMEC/D3 cells; type: cell-based, human; conditions: 24 h, 100 nM monomeric Aβ40 or 50 nM Aβ42 oligomers, n = 3
Outline: (§1)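 hCMEC/D3 cells (1 × 10⁶ per 100 mm dish) grown to 70% confluence, then given 24 h of control media, 100 nM Aβ40 monomer, 50 nM Aβ42 oligomer or both. Lysed in RIPA with protease inhibitors; 25 μg protein on 8% Bis-Tris/MOPS gel, nitrocellulose, 2% BSA block. Overnight primary: LRP1 1:1500, RAGE 1:200, GAPDH 1:3000. HRP secondary 1:5000; bands quantified; three independent blots.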

LRP1 [1] = experiment: Western blot of LRP1 expression in hCMEC/D3 cells; type: cell-based, human; conditions: 24 h, 100 nM monomeric Aβ40 or 50 nM Aβ42 oligomers, n = 3
Outline: as §1

hCMEC/D3 cells = experiment: MTT cytotoxicity assay; type: cell-based, human
LRP1 [2] = conditions: in vivo administration of 100 μg over 26 h, FVB wild type mice; cited from earlier work

For “Aβ40 monomer: synthetic Aβ40 peptide (AnaSpec), HFIP film dissolved in media and used immediately”, the “alteration in RAGE protein expression” value (RAGE) was “did not show any significant alterations”, the “reduction of LRP1 expression” value (LRP1 [1]) was “not observed” and the “decrease in viability of hCMEC/D3 (MTT)” value (hCMEC/D3 cells; 24 h treatment with 250 nM Aβ40 monomer, mean of n = 3 independent experiments) was 14–17%. The “MTT assay result versus control” value (hCMEC/D3 cells; 24 h treatment, Aβ40 monomers at 50 and 100 nM, n = 3) was “comparable to control treated cells”.

In the case of “Aβ42 monomers: human sequence Aβ42 monomers administered in vivo in a cited study”, the “LRP1 expression in brain tissue” value (LRP1 [2]) is listed as “significant reduction in LRP1 expression”.
